PubChem BioAssay AID561 (The Scripps Research Institute Molecular Screening Center, 2006)
Screen size: about 65,000 compounds; about 280 (0.43%) were called active. This excerpt belongs to a sample that is enriched for actives. Unmarked numbers belong to inactive results.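 Rule for the calls: active = inhibition above the mean of all tested compounds plus 3 SD (cut at about 52% in these data); inactive = the rest.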

Molecular target: Nuclear receptor ROR-alpha (Homo sapiens) (UniProt P35398)
Assay: inhibitors of orphan receptor RORA, primary screen, cell-based, luminescence (AID 561);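 note: 0% = RORA-transfected cells with DMSO and 100% = mock-transfected cells lacking RORA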
Conditions: CHO-K1 Gal4-RORA LBD luciferase reporter, at 10 µM, active compounds read high
In short: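 Material: transiently transfected CHO-K1 cells, Gal4-DBD/human RORA-LBD fusion plus 5xGal4-luciferase reporter; doses: single concentration per compound, 10 µM final; incubation: 20 h at 37 °C; detection: luminescence from basal luciferase reporter expression; read-out: % inhibition of basal luciferase versus +RORA/-RORA DMSO controls; replication: tested once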

Chain of Nuclear receptor ROR-alpha (Homo sapiens) (P35398 whole entry, looked up): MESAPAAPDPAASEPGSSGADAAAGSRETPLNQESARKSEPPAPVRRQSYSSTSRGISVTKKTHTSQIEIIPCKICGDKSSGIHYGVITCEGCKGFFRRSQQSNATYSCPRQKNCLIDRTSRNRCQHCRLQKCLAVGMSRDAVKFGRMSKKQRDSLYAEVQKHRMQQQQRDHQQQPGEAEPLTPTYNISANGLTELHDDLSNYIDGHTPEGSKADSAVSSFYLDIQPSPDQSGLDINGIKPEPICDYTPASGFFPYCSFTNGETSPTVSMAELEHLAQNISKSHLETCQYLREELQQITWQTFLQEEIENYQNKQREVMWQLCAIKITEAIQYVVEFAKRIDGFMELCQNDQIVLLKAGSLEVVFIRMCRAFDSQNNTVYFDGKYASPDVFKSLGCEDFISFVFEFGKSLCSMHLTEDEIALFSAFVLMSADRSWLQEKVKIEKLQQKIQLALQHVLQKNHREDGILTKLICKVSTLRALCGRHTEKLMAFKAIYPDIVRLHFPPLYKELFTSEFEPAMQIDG

Row | Structure (SMILES) | inhibition
1 | CC(C)OCCCNc1ncnc2c1[nH]c1ccc(F)cc12 | 75.5% (active)
2 | Cc1nc2nc(COc3ccccc3)[nH]n2c(=O)c1C | -0.2%
3 | O=C(Nc1ccc(Cl)cc1)c1ccsn1 | -59.5%
4 | Cc1ccc(Cn2ccc(NC(=O)C3C4CCC(C4)C3C(=O)O)n2)cc1 (stereo not drawn) | -14.2%
5 | Cc1ccc(C(c2nnnn2C(C)(C)C)N2CCc3ccccc3C2)cc1 (stereo not drawn) | -0.2%
6 | CCOC(=O)c1nc(-c2ccc3c(c2)OCO3)[nH]c1C | -66.7%
7 | O=C1c2ccccc2C(=O)N1c1ccccc1S(=O)C(F)(F)F (stereo not drawn) | -6.1%
8 | CSc1ccc(NC(=O)N2CC(C)OC(C)C2)cc1 (stereo not drawn) | 9.2%
9 | O=c1c2ccccc2oc2nc(C3CCCCC3)n(Cc3ccco3)c(=O)c12 | 2.7%
10 | O=C1C(C=NCC2CCCO2)=C(O)c2ccccc21 (stereo not drawn) | -48.7%
11 | CCC1(C)Cc2c(sc3nc4n(c(=O)c23)CCCS4)CO1 (stereo not drawn) | -15.7%
12 | O=C(CSc1nc2ccccc2[nH]1)c1cccs1 | -56.5%
13 | CC1(C)NC(=O)N(CCOc2cccc(Oc3ccccc3)c2)C1=O | -0.4%
14 | CCOc1cccc(-c2nn3c(-c4ccccn4)nnc3s2)c1 | -0.6%
15 | COc1cc(C(=O)Nc2oc(-c3ccccc3)c(-c3ccccc3)c2C#N)cc(OC)c1OC | -14.1%
16 | Cc1cc2nc(-c3ccc(NC(=O)c4cccnc4)cc3)oc2cc1C | -71.6%
17 | CC(C)n1c(SCC(=O)Nc2ccccc2N2CCCCC2)nc2c1c(=O)n(C)c(=O)n2C | 18.7%
18 | CCSc1nc(C)nc2c1oc1ccccc12 | -1%
19 | COc1ccc(C)c2sc(=NC(=O)c3ccc(C#N)cc3)n(C)c12 | -84.6%
20 | COc1ccc(OC)c(Nc2nc(-c3ccc(O)c(O)c3)cs2)c1 | 74.4% (active)
21 | CCS(=O)(=O)N1CCCC(C(=O)NCCCN(C)Cc2ccccc2)C1 (stereo not drawn) | -3.1%

Row | Structure (SMILES) | inhibition
22 | Fc1ccccc1OCCSc1nc2ccccc2o1 | -26.2%
23 | O=C(c1cc(-c2cccs2)on1)N1CCCCC1 | -63.4%
24 | c1coc(CNc2ncnc3ccccc23)c1 | 66.3% (active)
25 | Cc1nc2ccc(S(=O)(=O)NCC(=O)NCCN3CCCCC3C)cc2s1 (stereo not drawn) | 6.1%
26 | Cc1cccc(OCc2nnc(SCc3nc4cc(C(F)(F)F)ccc4c(=O)[nH]3)o2)c1 | 16.5%
27 | CC1CCCN(Cc2nc3c(c(=O)n(C)c(=O)n3C)n2CC(=O)c2ccccc2)C1 (stereo not drawn) | -31.2%
28 | Oc1ccc(Cl)cc1/C=N/c1nc2ccccc2[nH]1 | -51.7%
29 | Cc1cccc(NC(=O)CSc2nc3c(c(=O)[nH]2)CCC3)c1C | 0.6%
30 | COc1ccc(-c2nc(-c3ccccc3)no2)c(OC)c1 | 78.4% (active)
31 | COc1ccc(Cl)cc1S(=O)(=O)Nc1cccc(C(=O)O)c1 | 2.9%
32 | CCOC(=O)CCCNC(=O)CN1C(=O)NC(CCc2ccccc2)C1=O (stereo not drawn) | -7.9%
33 | CCCc1[nH]nc2c1C(c1ccc(OC)c(Cn3nc(C)c(Br)c3C)c1)C(C#N)=C(N)O2 (stereo not drawn) | 27.5%
34 | CCOc1ccc(Nc2oc(Cc3ccccc3)nc2C#N)cc1 | -25.7%
35 | CCN1C(=O)/C(=C2\SC(N3CCCCC3)=NC2=O)c2ccccc21 | -84.9%
36 | O=C(Nc1c(C(=O)N2CCCCC2)cnn1-c1ccccc1)c1ccco1 | -6.7%
37 | O=C(Cc1c(F)cccc1Cl)N1CCN(C(=O)c2ccco2)CC1 | 14.5%
38 | CC(=O)c1ccc(NC(=O)N[C@@H](Cc2ccccc2)C(=O)O)cc1 | 16.7%
39 | COc1cc(OC)c(C(=O)Nc2ccc(N(C)C)cc2)cc1OC | -58.1%
40 | CCOc1ccccc1N(CC(=O)NC1CCCCC1)C(=O)CCCC(=O)Nc1ccccn1 | -9%
41 | COC(=O)C(C)C1Sc2ccccc2NC1=O (stereo not drawn) | 13.2%
42 | COC(=O)Cc1cc(=O)n(-c2nc3ccccc3s2)[nH]1 | 10.2%

Row | Structure (SMILES) | inhibition
43 | O=C(Nc1nc(-c2ccncc2)cs1)C1COc2ccccc2O1 (stereo not drawn) | -15.8%
44 | O=C(CC1OC(=O)c2ccccc21)NC1CCCCC1 (stereo not drawn) | 7.6%
45 | COc1ccc(OC)c(CN2C(=O)CCC2(C)C(=O)NC2CCCCCC2)c1 (stereo not drawn) | 5.2%
46 | CC(C)OC(=O)C(C#N)c1nc2ccccc2nc1N1CCN(Cc2ccccc2)CC1 (stereo not drawn) | -19.7%
47 | COC(=O)c1sc(NC(=O)c2csc3c2CCCC3)nc1C | -33.7%
48 | Cn1c(=O)c(C(=O)Nc2ncccn2)c(O)c2ccccc21 | -61%
49 | COc1ccc(OC)c(CNC(=O)C2CCCN(c3nc4ccccc4o3)C2)c1 (stereo not drawn) | 33.3%
50 | CCC(=O)Oc1cccc(C(=O)Nc2ccc(-c3nnc(-c4ccco4)o3)cc2)c1 | -112%
51 | Cc1ccc(Oc2nc3ccccc3n3c(C)nnc23)cc1 | -9.5%
52 | CCNC(=O)CCc1nc(-c2ccc(C(C)(C)C)cc2)no1 | 88.3% (active)
53 | CCOc1cc(C(=S)N2CCOCC2)ccc1O | 8.5%
54 | Cc1ccccc1OCC(=O)Nc1ccc(N2CCN(C(=O)C(C)C)CC2)c(Cl)c1 | 52% (active)
55 | Cc1noc(C)c1COC(=O)Cn1c(C)nc2ccccc21 | -0.6%
56 | O=C(Nc1cccnc1)c1noc2c1CCCCC2 | 19.3%
57 | O=C(OC1CCOC1=O)c1ccc(-c2nc3ccccc3s2)s1 (stereo not drawn) | 60.6% (active)
58 | CCNS(=O)(=O)c1ccc(NC(=O)Nc2cccc(OC)c2)cc1 | 10%
59 | O=C(Cc1ccccc1)n1nc(-c2ccccc2)nc1NCc1ccco1 | -8%
60 | Cc1cc(C)nc(N2CCN(c3ncnc4c3oc3ccccc34)CC2)n1 | 7.6%
61 | CCOc1ccccc1NC(=O)CCN1CCN(S(=O)(=O)c2ccc(OC)cc2)CC1 | 0.6%
62 | CC(C)Cc1cc(C(=O)NCCc2ccccc2)no1 | -23.2%
63 | COC(=O)c1ccc(NC(=O)c2ccco2)cc1 | -77.4%
